Legend:
[1] = target: GABA-A receptor; alpha-3/beta-3/gamma-2 (Homo sapiens) (UniProt P18507+P28472+P34903); assay: Efficacy against recombinant human GABA-Aalpha3 plus beta-3-gamma-2 expressed in L(tk-) cells by whole cell patch clamp method relative to chlordiazepoxide; format: functional, cell-based
Method in brief: (§1)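 Whole-cell patch clamp on αxβ3γ2 receptors stably expressed in L(tk-) cells, measuring the effect on current evoked by an EC20-equivalent of GABA. Reported relative to full agonist chlordiazepoxide (=1.0), or as direct percent modulation of the EC20 control, with inverse agonism given as percent. Mean of at least four independent experiments.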

[2] = target: GABA-A receptor; anion channel (Rattus norvegicus) (UniProt O09028+P15431+P18506+P18508+P19969+P20236+P23574+P23576+P28471+P28473+P30191+P62813+P63079+P63138+Q91ZM7+Q9ES14); assay: Receptor occupancy in vivo by displacement of [3H]Ro 15-1788 binding from GABA-A receptor in rat, po; format: functional, organism-based
Method in brief: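 Rat in vivo occupancy measured by [3H]Ro 15-1788 binding after oral dosing. Rats taken as a subgroup after the plus-maze trial, i.e. 30 min post-dose or later. ED50 derived from dose-dependent occupancy. Mean ± SEM, n = 5-10/group.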

[3] = target: T1, GABA-A receptor; alpha-1/beta-3/gamma-2 (Homo sapiens) (UniProt P14867+P18507+P28472); assay: Efficacy against recombinant human GABA-Aalpha1 plus beta-3-gamma-2 expressed in L(tk-) cells by whole cell patch clamp method relative to chlordiazepoxide; format: functional, cell-based; method in brief: as §1
[4] = target: T2, GABA-A receptor; alpha-3/beta-3/gamma-2 (Homo sapiens, UniProt P18507+P28472+P34903); assay: Displacement of [3H]Ro-151788 from recombinant human GABA-Aalpha3 receptor plus beta3gamma2; format: protein-complex assay
T2 sequence (P18507 whole entry): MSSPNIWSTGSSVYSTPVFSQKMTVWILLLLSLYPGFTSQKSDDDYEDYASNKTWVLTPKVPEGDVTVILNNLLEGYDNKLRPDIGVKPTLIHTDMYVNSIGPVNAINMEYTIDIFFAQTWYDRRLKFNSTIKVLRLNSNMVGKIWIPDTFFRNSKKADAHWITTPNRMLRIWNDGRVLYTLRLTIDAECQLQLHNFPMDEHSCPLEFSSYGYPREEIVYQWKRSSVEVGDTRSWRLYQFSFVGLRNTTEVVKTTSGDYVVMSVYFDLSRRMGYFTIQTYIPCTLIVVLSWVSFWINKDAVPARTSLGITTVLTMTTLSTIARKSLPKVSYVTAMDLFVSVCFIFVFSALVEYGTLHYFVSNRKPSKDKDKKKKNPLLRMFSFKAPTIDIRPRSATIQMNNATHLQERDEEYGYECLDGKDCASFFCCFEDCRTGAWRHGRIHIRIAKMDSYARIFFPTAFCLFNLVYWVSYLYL
T2 sequence (P28472 whole entry): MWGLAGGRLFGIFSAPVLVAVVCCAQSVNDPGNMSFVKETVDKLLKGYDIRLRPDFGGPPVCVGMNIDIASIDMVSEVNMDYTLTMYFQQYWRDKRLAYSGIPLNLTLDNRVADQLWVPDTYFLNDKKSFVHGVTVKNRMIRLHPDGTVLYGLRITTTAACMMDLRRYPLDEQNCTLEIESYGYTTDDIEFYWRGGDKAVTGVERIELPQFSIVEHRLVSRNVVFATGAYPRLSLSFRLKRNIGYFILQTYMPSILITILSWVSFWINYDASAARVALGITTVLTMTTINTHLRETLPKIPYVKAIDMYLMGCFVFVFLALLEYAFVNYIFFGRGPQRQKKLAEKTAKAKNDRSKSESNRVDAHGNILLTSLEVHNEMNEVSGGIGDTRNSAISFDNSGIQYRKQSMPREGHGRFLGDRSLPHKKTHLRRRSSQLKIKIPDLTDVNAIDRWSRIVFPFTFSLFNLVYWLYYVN
T2 sequence (P34903 whole entry): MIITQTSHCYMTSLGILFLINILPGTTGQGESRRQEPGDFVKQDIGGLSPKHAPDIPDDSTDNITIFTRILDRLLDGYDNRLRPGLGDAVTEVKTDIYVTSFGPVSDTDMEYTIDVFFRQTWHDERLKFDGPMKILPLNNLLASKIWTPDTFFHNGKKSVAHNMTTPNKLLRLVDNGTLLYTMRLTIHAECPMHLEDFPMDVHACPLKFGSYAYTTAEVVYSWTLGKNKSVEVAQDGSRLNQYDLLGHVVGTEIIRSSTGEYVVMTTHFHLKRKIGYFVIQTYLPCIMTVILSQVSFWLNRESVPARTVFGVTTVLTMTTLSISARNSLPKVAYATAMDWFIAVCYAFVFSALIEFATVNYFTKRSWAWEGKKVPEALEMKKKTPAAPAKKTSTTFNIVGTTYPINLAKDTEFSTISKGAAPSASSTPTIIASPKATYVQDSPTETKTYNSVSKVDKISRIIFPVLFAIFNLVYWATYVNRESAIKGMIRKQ
Method in brief: (§2)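 Benzodiazepine-site binding on stably transfected αxβ3γ2 receptors (x = 1, 2, 3 or 5). Inhibition curves run with [3H]Ro15-1788 at roughly twice its Kd. Ki derived by Cheng-Prusoff equation. Mean of three to six determinations.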

[5] = target: T3, GABA-A receptor; alpha-5/beta-3/gamma-2 (Homo sapiens, UniProt P18507+P28472+P31644); assay: Displacement of [3H]Ro-151788 from recombinant human GABA-Aalpha5 receptor plus beta3gamma2; format: protein-complex assay; method in brief: as §2
T3 sequence (P18507 whole entry): T2 sequence (P18507 whole entry)
T3 sequence (P28472 whole entry): T2 sequence (P28472 whole entry)
T3 sequence (P31644 whole entry): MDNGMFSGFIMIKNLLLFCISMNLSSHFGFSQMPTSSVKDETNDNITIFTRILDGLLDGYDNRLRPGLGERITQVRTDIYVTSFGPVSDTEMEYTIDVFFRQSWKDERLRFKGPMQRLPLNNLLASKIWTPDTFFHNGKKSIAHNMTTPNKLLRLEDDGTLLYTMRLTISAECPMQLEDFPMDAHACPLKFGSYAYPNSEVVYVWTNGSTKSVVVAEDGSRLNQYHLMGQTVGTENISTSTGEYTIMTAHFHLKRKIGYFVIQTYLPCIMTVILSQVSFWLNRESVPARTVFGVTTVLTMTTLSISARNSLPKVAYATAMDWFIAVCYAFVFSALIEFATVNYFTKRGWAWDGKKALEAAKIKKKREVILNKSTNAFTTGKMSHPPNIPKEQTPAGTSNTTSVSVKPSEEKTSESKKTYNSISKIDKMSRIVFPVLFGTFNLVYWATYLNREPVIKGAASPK

[6] = Stability in rat assessed as liver microsomal turnover; format: ADME, Microsome; details: liver microsomes, read-out: Stability
Method in brief: (§3)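 Test compound at 1 µM, with diazepam as control, incubated 0.25 h with pooled liver microsomes at 0.5 mg/mL protein. Compound remaining quantified by LC/MS/MS. Turnover is the mean of three determinations.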

[7] = Stability in dog assessed as liver microsomal turnover; format: ADME, Canis lupus familiaris; details: liver microsomes, read-out: Stability; method in brief: as §3
[8] = Stability in human assessed as liver microsomal turnover; format: ADME, Microsome; details: liver microsomes, read-out: Stability; method in brief: as §3
[9] = target: T4, GABA-A receptor; alpha-1/beta-3/gamma-2 (Homo sapiens, UniProt P14867+P18507+P28472); assay: Displacement of [3H]Ro-151788 from recombinant human GABA-Aalpha1 receptor plus beta3gamma2; format: protein-complex assay; method in brief: as §2
T4 sequence (P14867 whole entry): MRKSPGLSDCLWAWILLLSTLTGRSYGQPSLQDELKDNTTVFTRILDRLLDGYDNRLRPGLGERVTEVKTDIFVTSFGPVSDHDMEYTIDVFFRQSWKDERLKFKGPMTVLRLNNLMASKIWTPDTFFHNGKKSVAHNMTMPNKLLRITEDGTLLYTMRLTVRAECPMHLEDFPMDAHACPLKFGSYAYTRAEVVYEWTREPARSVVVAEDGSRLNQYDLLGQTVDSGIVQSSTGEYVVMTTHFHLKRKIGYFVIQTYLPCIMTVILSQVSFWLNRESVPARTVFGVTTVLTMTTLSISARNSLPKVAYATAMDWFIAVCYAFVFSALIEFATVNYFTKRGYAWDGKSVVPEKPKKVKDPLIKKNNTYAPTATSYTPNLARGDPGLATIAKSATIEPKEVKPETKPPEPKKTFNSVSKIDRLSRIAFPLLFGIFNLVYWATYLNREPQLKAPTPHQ
T4 sequence (P18507 whole entry): T2 sequence (P18507 whole entry)
T4 sequence (P28472 whole entry): T2 sequence (P28472 whole entry)

[10] = target: T1, GABA-A receptor; alpha-1/beta-3/gamma-2 (Homo sapiens); assay: Efficacy against recombinant human GABA-Aalpha1 plus beta-3-gamma-2 expressed in L(tk-) cells by whole cell patch clamp method; format: functional, cell-based; method in brief: as §1
[11] = target: T5, GABA-A receptor; alpha-5/beta-3/gamma-2 (Homo sapiens) (UniProt P18507+P28472+P31644); assay: Efficacy against recombinant human GABA-Aalpha5 plus beta-3-gamma-2 expressed in L(tk-) cells by whole cell patch clamp method relative to chlordiazepoxide; format: functional, cell-based; method in brief: as §1
[12] = Plasma clearance in rat; format: ADME, organism-based
Method in brief: (§4)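 Pharmacokinetics from six animals per species: three dosed iv and three dosed po.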

[13] = Half life in rat; format: ADME, organism-based; details: in vivo; method in brief: as §4
[14] = Oral bioavailability in rat; format: ADME, organism-based; details: in vivo; method in brief: as §4
[15] = target: GABA-A receptor; alpha-2/beta-3/gamma-2 (Homo sapiens) (UniProt P18507+P28472+P47869); assay: Efficacy against recombinant human GABA-Aalpha2 plus beta-3-gamma-2 expressed in L(tk-) cells by whole cell patch clamp method relative to chlordiazepoxide; format: functional, cell-based; method in brief: as §1
[16] = target: T5, GABA-A receptor; alpha-5/beta-3/gamma-2 (Homo sapiens); assay: Efficacy against recombinant human GABA-Aalpha5 plus beta-3-gamma-2 expressed in L(tk-) cells by whole cell patch clamp method; format: functional, cell-based; method in brief: as §1

| Compound | Efficacy [1] | Occ50 [2] [mg/kg] | Efficacy [3] | Ki [4] [nM] | Ki [5] [nM] | metabolised [6] [%] | metabolised [7] [%] | metabolised [8] [%] | Ki [9] [nM] | Efficacy [10] [%] | Activity [2] [mg/kg] | Efficacy [11] | clearance [12] [mL/min/kg] | half-life [13] [h] | bioavailability [14] [%] | Efficacy [15] | Efficacy [16] [%] |
| --- | --- | --- | --- | --- | --- | --- | --- | --- | --- | --- | --- | --- | --- | --- | --- | --- | --- |
| Fc1ccc(-c2cc(-c3ccc(F)c(-c4ncc(F)cc4F)c3)cnn2)c(F)c1 | 0.42 | 4.6 | 0.07 | 3.1 | 1.4 | 13 | 18 | < 5 |  |  |  |  |  |  |  |  |  |
| Fc1ccccc1-c1cc(-c2ccc(F)c(-c3ncccc3F)c2)cnn1 | 0.31 |  | 0.11 | 0.9 | 0.5 | 11 | 34 |  |  |  |  |  |  |  |  |  |  |
| Fc1cnc(-c2cc(-c3cnnc(-c4ccncc4F)c3)ccc2F)c(F)c1 | 0.41 | 15.3 |  | 8.2 | 5.6 | 23 |  | < 5 | 3.5 | -7 |  |  |  |  |  |  |  |
| Fc1ccc(-c2cnnc(-c3ncccc3F)c2)cc1-c1ncccc1F | 0.4 |  |  | 1.4 | 2.4 | 3 | 2 | 5 | 0.5 | -30 | 0.5 |  |  |  |  |  |  |
| Fc1cnc(-c2cc(-c3cnnc(-c4ncccc4F)c3)ccc2F)c(F)c1 | 0.17 |  |  | 1.7 | 3.2 | < 5 |  | < 5 | 0.4 | -26 | < 0.2 | 0.14 |  |  |  |  |  |
| Fc1ccc(-c2cc(-c3ccc(F)c(-c4ncc(F)cc4F)c3)cnn2)cc1 | 0.21 |  | 0.02 | 5.6 | 3.8 | 7 | 20 |  |  |  |  |  |  |  |  |  |  |
| Fc1cnccc1-c1cc(-c2ccc(F)c(-c3ncccc3F)c2)cnn1 | 0.58 | 7.2 |  | 5.6 | 7.7 | 17 | 8 | 8 | 0.9 | -8 |  |  | 91 | 0.8 | 5 | 0.24 | -3 |
| Fc1ccc(-c2cnnc(-c3c(F)cncc3F)c2)cc1-c1ncccc1F | 0.39 | < 0.2 |  | 3.2 | 3 | 9 | 9 | 9 | 0.8 | -7 |  |  |  |  |  |  |  |
| Fc1ccc(-c2cnnc(-c3c(F)cccc3F)c2)cc1-c1ncccc1F | 0.24 |  |  | 0.4 | 0.3 | 19 | 24 | 13 | 0.1 | -5 |  |  |  |  |  |  |  |
| Fc1cnc(-c2cc(-c3cnnc(-c4ccccc4F)c3)ccc2F)c(F)c1 | 0.4 | 3 |  | 1.7 | 0.7 | 22 | 31 | 8 |  | -20 |  |  | 30 | 2.2 | 11 | 0.2 | -20 |
